From ChEMBL document CHEMBL1138253, “Cytotoxic and apoptotic activities of novel amino analogues of boswellic acids” (2007)
Calls of active or inactive are those of the source. The calls are words filed in the database; no cut-off is given here.

System: MCF7
Test: Cytotoxicity against human MCF7 cells at 10 uM after 48 hrs
Format: functional
Conditions: MCF7, 48 h
In short: (§1)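 SRB growth assay. DMSO stock (1 × 10^-2 M) diluted in RPMI-1640 (2 mM glutamine, pH 7.4, 10% FCS, antibiotics). Trypsinized subconfluent cells with >97% viability (trypan blue) seeded at 10^5 cells/ml and grown 24 h, then exposed to compound 48 h at 37 °C, 5% CO2. Fixed with TCA at 4 °C for 1 h, stained with 0.4% SRB, solubilized in 0.01 M Tris pH 10.4, OD read at 540 nm. Run in triplicate; mean of three experiments.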

Compound | inhibition at 10 µM [%]
C[C@H]1[C@H](C)CC[C@]2(C)CC[C@]3(C)C(=CC(=O)[C@@H]4[C@@]5(C)CC[C@@H](O)[C@](C)(N)[C@@H]5CC[C@]43C)[C@H]12 | 44
CC(=O)O[C@@H]1CC[C@]2(C)[C@H]3CC=C4[C@@H]5[C@@H](C)[C@H](C)CC[C@]5(C)CC[C@@]4(C)[C@]3(C)CC[C@H]2[C@@]1(C)N | 10
CC(=O)O[C@@H]1CC[C@]2(C)[C@H]3C(=O)C=C4[C@@H]5[C@@H](C)[C@H](C)CC[C@]5(C)CC[C@@]4(C)[C@]3(C)CC[C@H]2[C@@]1(C)N | 1
C[C@H]1[C@H](C)CC[C@]2(C)CC[C@]3(C)C(=CC[C@@H]4[C@@]5(C)CC[C@@H](O)[C@](C)(N)[C@@H]5CC[C@]43C)[C@H]12 | 42
CC(=O)O[C@@H]1CC[C@@]2(C)[C@@H](CC[C@]3(C)[C@@H]2C(=O)C=C2[C@@H]4[C@@H](C)[C@H](C)CC[C@]4(C)CC[C@]23C)[C@@]1(C)C(=O)O [AKBA] | 12

System: DU-145
Test: Cytotoxicity against human DU145 cells at 10 uM after 48 hrs
Format: functional
Conditions: DU-145, 48 h
In short: as §1

Compound | inhibition at 10 µM [%]
C[C@H]1[C@H](C)CC[C@]2(C)CC[C@]3(C)C(=CC(=O)[C@@H]4[C@@]5(C)CC[C@@H](O)[C@](C)(N)[C@@H]5CC[C@]43C)[C@H]12 | 94
CC(=O)O[C@@H]1CC[C@]2(C)[C@H]3CC=C4[C@@H]5[C@@H](C)[C@H](C)CC[C@]5(C)CC[C@@]4(C)[C@]3(C)CC[C@H]2[C@@]1(C)N | 92
CC(=O)O[C@@H]1CC[C@]2(C)[C@H]3C(=O)C=C4[C@@H]5[C@@H](C)[C@H](C)CC[C@]5(C)CC[C@@]4(C)[C@]3(C)CC[C@H]2[C@@]1(C)N | 16
C[C@H]1[C@H](C)CC[C@]2(C)CC[C@]3(C)C(=CC[C@@H]4[C@@]5(C)CC[C@@H](O)[C@](C)(N)[C@@H]5CC[C@]43C)[C@H]12 | 82
CC(=O)O[C@@H]1CC[C@@]2(C)[C@@H](CC[C@]3(C)[C@@H]2C(=O)C=C2[C@@H]4[C@@H](C)[C@H](C)CC[C@]4(C)CC[C@]23C)[C@@]1(C)C(=O)O [AKBA] | 10

System: SW-620
Test: Cytotoxicity against human SW620 cells at 10 uM after 48 hrs
Format: functional
Conditions: SW-620, 48 h
In short: as §1

Compound | inhibition at 10 µM [%]
C[C@H]1[C@H](C)CC[C@]2(C)CC[C@]3(C)C(=CC(=O)[C@@H]4[C@@]5(C)CC[C@@H](O)[C@](C)(N)[C@@H]5CC[C@]43C)[C@H]12 | 87
CC(=O)O[C@@H]1CC[C@]2(C)[C@H]3CC=C4[C@@H]5[C@@H](C)[C@H](C)CC[C@]5(C)CC[C@@]4(C)[C@]3(C)CC[C@H]2[C@@]1(C)N | 80
CC(=O)O[C@@H]1CC[C@]2(C)[C@H]3C(=O)C=C4[C@@H]5[C@@H](C)[C@H](C)CC[C@]5(C)CC[C@@]4(C)[C@]3(C)CC[C@H]2[C@@]1(C)N | 72
C[C@H]1[C@H](C)CC[C@]2(C)CC[C@]3(C)C(=CC[C@@H]4[C@@]5(C)CC[C@@H](O)[C@](C)(N)[C@@H]5CC[C@]43C)[C@H]12 | 73
CC(=O)O[C@@H]1CC[C@@]2(C)[C@@H](CC[C@]3(C)[C@@H]2C(=O)C=C2[C@@H]4[C@@H](C)[C@H](C)CC[C@]4(C)CC[C@]23C)[C@@]1(C)C(=O)O [AKBA] | 2

System: not listed separately
Test: Cytotoxicity against human 502713 cells at 10 uM after 48 hrs
Format: functional
Conditions: Homo sapiens, 502713, 48 h
In short: as §1

Compound | inhibition at 10 µM [%]
C[C@H]1[C@H](C)CC[C@]2(C)CC[C@]3(C)C(=CC(=O)[C@@H]4[C@@]5(C)CC[C@@H](O)[C@](C)(N)[C@@H]5CC[C@]43C)[C@H]12 | 86
CC(=O)O[C@@H]1CC[C@]2(C)[C@H]3CC=C4[C@@H]5[C@@H](C)[C@H](C)CC[C@]5(C)CC[C@@]4(C)[C@]3(C)CC[C@H]2[C@@]1(C)N | 96
CC(=O)O[C@@H]1CC[C@]2(C)[C@H]3C(=O)C=C4[C@@H]5[C@@H](C)[C@H](C)CC[C@]5(C)CC[C@@]4(C)[C@]3(C)CC[C@H]2[C@@]1(C)N | 55
C[C@H]1[C@H](C)CC[C@]2(C)CC[C@]3(C)C(=CC[C@@H]4[C@@]5(C)CC[C@@H](O)[C@](C)(N)[C@@H]5CC[C@]43C)[C@H]12 | 99
CC(=O)O[C@@H]1CC[C@@]2(C)[C@@H](CC[C@]3(C)[C@@H]2C(=O)C=C2[C@@H]4[C@@H](C)[C@H](C)CC[C@]4(C)CC[C@]23C)[C@@]1(C)C(=O)O [AKBA] | 8

System: HT-29
Test: Cytotoxicity against human HT29 cells at 10 uM after 48 hrs
Format: functional
Conditions: HT-29, 48 h
In short: as §1

Compound | inhibition at 10 µM [%]
C[C@H]1[C@H](C)CC[C@]2(C)CC[C@]3(C)C(=CC(=O)[C@@H]4[C@@]5(C)CC[C@@H](O)[C@](C)(N)[C@@H]5CC[C@]43C)[C@H]12 | 71
CC(=O)O[C@@H]1CC[C@]2(C)[C@H]3CC=C4[C@@H]5[C@@H](C)[C@H](C)CC[C@]5(C)CC[C@@]4(C)[C@]3(C)CC[C@H]2[C@@]1(C)N | 44
CC(=O)O[C@@H]1CC[C@]2(C)[C@H]3C(=O)C=C4[C@@H]5[C@@H](C)[C@H](C)CC[C@]5(C)CC[C@@]4(C)[C@]3(C)CC[C@H]2[C@@]1(C)N | 21
C[C@H]1[C@H](C)CC[C@]2(C)CC[C@]3(C)C(=CC[C@@H]4[C@@]5(C)CC[C@@H](O)[C@](C)(N)[C@@H]5CC[C@]43C)[C@H]12 | 79
CC(=O)O[C@@H]1CC[C@@]2(C)[C@@H](CC[C@]3(C)[C@@H]2C(=O)C=C2[C@@H]4[C@@H](C)[C@H](C)CC[C@]4(C)CC[C@]23C)[C@@]1(C)C(=O)O [AKBA] | 24

System: MCF7
Test: Cytotoxicity against human MCF7 cells at 1 uM after 48 hrs
Format: functional
Conditions: MCF7, 48 h
In short: as §1

Compound | inhibition at 1 µM [%]
C[C@H]1[C@H](C)CC[C@]2(C)CC[C@]3(C)C(=CC(=O)[C@@H]4[C@@]5(C)CC[C@@H](O)[C@](C)(N)[C@@H]5CC[C@]43C)[C@H]12 | 0
CC(=O)O[C@@H]1CC[C@]2(C)[C@H]3CC=C4[C@@H]5[C@@H](C)[C@H](C)CC[C@]5(C)CC[C@@]4(C)[C@]3(C)CC[C@H]2[C@@]1(C)N | 0
C[C@H]1[C@H](C)CC[C@]2(C)CC[C@]3(C)C(=CC[C@@H]4[C@@]5(C)CC[C@@H](O)[C@](C)(N)[C@@H]5CC[C@]43C)[C@H]12 | 0

System: DU-145
Test: Cytotoxicity against human DU145 cells at 1 uM after 48 hrs
Format: functional
Conditions: DU-145, 48 h
In short: as §1

Compound | inhibition at 1 µM [%]
C[C@H]1[C@H](C)CC[C@]2(C)CC[C@]3(C)C(=CC(=O)[C@@H]4[C@@]5(C)CC[C@@H](O)[C@](C)(N)[C@@H]5CC[C@]43C)[C@H]12 | 16
CC(=O)O[C@@H]1CC[C@]2(C)[C@H]3CC=C4[C@@H]5[C@@H](C)[C@H](C)CC[C@]5(C)CC[C@@]4(C)[C@]3(C)CC[C@H]2[C@@]1(C)N | 0
C[C@H]1[C@H](C)CC[C@]2(C)CC[C@]3(C)C(=CC[C@@H]4[C@@]5(C)CC[C@@H](O)[C@](C)(N)[C@@H]5CC[C@]43C)[C@H]12 | 3

System: SW-620
Test: Cytotoxicity against human SW620 cells at 1 uM after 48 hrs
Format: functional
Conditions: SW-620, 48 h
In short: as §1

Compound | inhibition at 1 µM [%]
C[C@H]1[C@H](C)CC[C@]2(C)CC[C@]3(C)C(=CC(=O)[C@@H]4[C@@]5(C)CC[C@@H](O)[C@](C)(N)[C@@H]5CC[C@]43C)[C@H]12 | 75
CC(=O)O[C@@H]1CC[C@]2(C)[C@H]3CC=C4[C@@H]5[C@@H](C)[C@H](C)CC[C@]5(C)CC[C@@]4(C)[C@]3(C)CC[C@H]2[C@@]1(C)N | 18
C[C@H]1[C@H](C)CC[C@]2(C)CC[C@]3(C)C(=CC[C@@H]4[C@@]5(C)CC[C@@H](O)[C@](C)(N)[C@@H]5CC[C@]43C)[C@H]12 | 45

System: not listed separately
Test: Cytotoxicity against human 502713 cells at 1 uM after 48 hrs
Format: functional
Conditions: Homo sapiens, 502713, 48 h
In short: as §1

Compound | inhibition at 1 µM [%]
C[C@H]1[C@H](C)CC[C@]2(C)CC[C@]3(C)C(=CC(=O)[C@@H]4[C@@]5(C)CC[C@@H](O)[C@](C)(N)[C@@H]5CC[C@]43C)[C@H]12 | 48
CC(=O)O[C@@H]1CC[C@]2(C)[C@H]3CC=C4[C@@H]5[C@@H](C)[C@H](C)CC[C@]5(C)CC[C@@]4(C)[C@]3(C)CC[C@H]2[C@@]1(C)N | 6
C[C@H]1[C@H](C)CC[C@]2(C)CC[C@]3(C)C(=CC[C@@H]4[C@@]5(C)CC[C@@H](O)[C@](C)(N)[C@@H]5CC[C@]43C)[C@H]12 | 35

System: COLO 205
Test: Cytotoxicity against human Colo205 cells at 1 uM after 48 hrs
Format: functional
Conditions: COLO 205, 48 h
In short: as §1

Compound | inhibition at 1 µM [%]
C[C@H]1[C@H](C)CC[C@]2(C)CC[C@]3(C)C(=CC(=O)[C@@H]4[C@@]5(C)CC[C@@H](O)[C@](C)(N)[C@@H]5CC[C@]43C)[C@H]12 | 48
CC(=O)O[C@@H]1CC[C@]2(C)[C@H]3CC=C4[C@@H]5[C@@H](C)[C@H](C)CC[C@]5(C)CC[C@@]4(C)[C@]3(C)CC[C@H]2[C@@]1(C)N | 34
C[C@H]1[C@H](C)CC[C@]2(C)CC[C@]3(C)C(=CC[C@@H]4[C@@]5(C)CC[C@@H](O)[C@](C)(N)[C@@H]5CC[C@]43C)[C@H]12 | 30

System: HL-60
Test: Induction of apoptosis in human HL60 cells assessed as nucleosomal DNA fragmentation at 1 uM after 6 hrs
Format: functional, cell-based
Conditions: not given
In short: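 HL-60 cells (2 × 10^6/3 ml) exposed to 1 µM compound for 6 h, with camptothecin as positive control and DMSO vehicle in untreated controls. DNA was extracted and run on 1.8% agarose gel to look for laddering.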

Compound | Activity
C[C@H]1[C@H](C)CC[C@]2(C)CC[C@]3(C)C(=CC(=O)[C@@H]4[C@@]5(C)CC[C@@H](O)[C@](C)(N)[C@@H]5CC[C@]43C)[C@H]12 | Active
CC(=O)O[C@@H]1CC[C@]2(C)[C@H]3CC=C4[C@@H]5[C@@H](C)[C@H](C)CC[C@]5(C)CC[C@@]4(C)[C@]3(C)CC[C@H]2[C@@]1(C)N | Active
CC(=O)O[C@@H]1CC[C@]2(C)[C@H]3C(=O)C=C4[C@@H]5[C@@H](C)[C@H](C)CC[C@]5(C)CC[C@@]4(C)[C@]3(C)CC[C@H]2[C@@]1(C)N | Active
C[C@H]1[C@H](C)CC[C@]2(C)CC[C@]3(C)C(=CC[C@@H]4[C@@]5(C)CC[C@@H](O)[C@](C)(N)[C@@H]5CC[C@]43C)[C@H]12 | Active
